Rows were chosen to be rich in hits. Some 2.4% of all compounds tested hit in one or more screens of this group.
PfGluPho inh = PfG6PD (Plasmodium falciparum) enzyme inhibition; AID 504690; inhibition, % at 20 µM; actives 0.78% (n = 350,000); PfGluPho enzyme, NADPH resazurin-diaphorase fluorescence;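 active means inhibition reaching at least a set limit at 20 µM in the primary screen, cut at about 59% in these data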;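 further: 0% = DMSO wells with substrate and 100% = DMSO wells lacking glucose-6-phosphate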
A3A deaminase = human APOBEC3A DNA deaminase inhibition. P31941. recombinant A3A, FAM/TAMRA ssDNA deamination fluorescence. inhibition, % at 20 µM. actives 0.41% (n = 330,000);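 active means at least 40% inhibition at 20 µM here, with at most 30% in a related deaminase screen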;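 further: plate controls were A3A with DMSO for no effect and wells lacking A3A enzyme for full effect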
Target sequence (P31941 whole entry, looked up): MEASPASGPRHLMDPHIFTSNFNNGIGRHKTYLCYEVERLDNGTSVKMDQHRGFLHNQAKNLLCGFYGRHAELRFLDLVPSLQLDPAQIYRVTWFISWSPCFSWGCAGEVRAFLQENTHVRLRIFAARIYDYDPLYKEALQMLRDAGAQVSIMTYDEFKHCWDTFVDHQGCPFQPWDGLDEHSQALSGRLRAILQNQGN
A3G deaminase = inhibitors of human APOBEC3G DNA deaminase | Q9HC16 | recombinant A3G, ssDNA deamination FAM/TAMRA fluorescence | inhibition, % at 20 µM | actives 0.28% (n = 330,000) | AID 493012;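 active means inhibition of at least 40% at 20 µM, with no more than 30% in the related APOBEC3A deaminase screen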;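 further: plate controls were DMSO wells with A3G for no effect and wells lacking A3G enzyme for full effect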
PfM18AAP inh-1 = PfM18AAP enzyme inhibition. inhibition, % at 7.35 µM. recombinant PfM18AAP, H-Glu-NHMec fluorogenic cleavage. AID 1822. actives 1.2% (n = 290,000);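 active means inhibition above the campaign mean inhibition over all tested compounds plus 3 SD, cut at about 28% in these data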;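 further: 0% = plate median of test compound wells and 100% = 2 mM ZnCl2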
HKDC1 inh = blocks human hexokinase HKDC1 activity; recombinant HKDC1, G6PDH/diaphorase resazurin coupled fluorescence; Q2TB90; inhibition, % at 20 µM; actives 0.16% (n = 340,000);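 active means inhibition above about 35% when tested at 20 µM, limit read from the data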;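 further: plate controls were DMSO wells with enzyme for no effect and DMSO wells lacking enzyme for full effect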
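Test system: recombinant HKDC1 (HK5) hexokinase enzyme, produced in-house; Amount: enzyme 5 µg/mL final; Buffer or medium: Tris pH 8.0 buffer with MgCl2, Tween-20, BSA, BME; Reagent: glucose and ATP substrates; Doses: 20 µM test compound, 1% DMSO; Incubation: 90 min reaction incubation at room temperature, dark; Detection: resorufin fluorescence at 613 nm.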
SUMO HTRF inh = inhibitors of human SUMOylation (UBC9). HTRF SUMOylation assay, SAE1/SAE2 + UBC9, in vitro. inhibition, % at 35 µM. actives 0.36% (n = 290,000). AID 2006; in the data active means inhibition above about 50%, passing the limit was not always enough
Target sequence (P63279 whole entry, looked up): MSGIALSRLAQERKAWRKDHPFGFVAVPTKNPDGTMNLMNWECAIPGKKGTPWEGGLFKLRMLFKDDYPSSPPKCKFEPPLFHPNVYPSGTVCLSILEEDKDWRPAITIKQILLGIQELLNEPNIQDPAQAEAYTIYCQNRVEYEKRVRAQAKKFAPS
PfM18AAP inh-2 = confirmation of Plasmodium falciparum M18 aspartyl aminopeptidase inhibitors; shares compounds with PfM18AAP inh-1; recombinant PfM18AAP, H-Glu-NHMec fluorogenic cleavage; inhibition, % at 7.35 µM; actives 28% (n = 2,400); AID 2170;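 active means mean inhibition over replicate wells above the hit cutoff set for the earlier primary screen, cut at about 29% in these data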;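 further: 0% = median of test compound wells and 100% = 2 mM ZnCl2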
CTSL1 counter = counter-screen for PFM18AAP inhibitors: confirmation of human cathepsin L inhibitors | inhibition, % at 5.96 µM | purified cathepsin L1, Z-Leu-Arg-MCA fluorescence | AID 2178 | shares compounds with PfM18AAP inh-1 | 2,400 tested, under 10 active;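 active means average inhibition across replicates above the hit cutoff set in the earlier primary screen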;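 further: 0% = median of test compound wells and 100% = Z-Phe-Ala-diazomethylketone 1 µM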
Target sequence (P07711 whole entry, looked up): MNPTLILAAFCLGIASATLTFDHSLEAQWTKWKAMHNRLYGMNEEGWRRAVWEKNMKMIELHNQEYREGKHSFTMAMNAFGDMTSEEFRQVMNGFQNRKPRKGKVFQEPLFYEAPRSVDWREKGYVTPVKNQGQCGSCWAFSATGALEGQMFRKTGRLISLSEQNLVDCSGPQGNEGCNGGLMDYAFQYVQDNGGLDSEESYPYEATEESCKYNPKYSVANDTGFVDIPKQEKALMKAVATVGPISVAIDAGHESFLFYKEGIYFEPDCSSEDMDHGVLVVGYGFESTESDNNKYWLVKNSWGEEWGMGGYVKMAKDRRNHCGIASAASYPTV
* hit, by the source's call; . = not tested or not shown.

SMILES | PfGluPho inh | A3A deaminase | A3G deaminase | PfM18AAP inh-1 | HKDC1 inh | SUMO HTRF inh | PfM18AAP inh-2 | CTSL1 counter
CCCCc1ccc(NC=C2C(=O)OC3(CCCCC3)OC2=O)cc1 | -2.7 | -1.3 | -5.7 | 2.0 | -1.6 | -5.3 | . | .
Oc1ccc(-c2csc(-c3cccnc3)n2)cc1O | -1.2 | -0.4 | -3.4 | 72.7* | 5.8 | 2.2 | 84.8* | 1.1
O=C(CSc1nc(-c2ccccc2)ns1)NCC1CCCO1 (stereo not given) | 21.6 | 0.9 | 17.5 | 34.7* | 0.0 | 10.3 | -21.3 | 1.9
CCn1c(SCC(=O)NCCc2ccc(OC)c(OC)c2)nc2c([nH]c3ccccc32)c1=O | -6.9 | . | . | . | . | . | . | .
COc1ccc(C(=O)Nn2cnnc2)c(OC)c1 | -8.7 | -2.4 | -2.4 | 33.6* | -3.6 | -4.4 | 6.8 | 0.9
COc1ccc(NS(=O)(=O)c2ccc3oc(=O)ccc3c2)cc1 | -22.1 | 3.0 | -3.0 | -0.9 | 8.4 | 14.1 | . | .
Cc1cccc2sc(NNC(=O)c3cc(=O)c4ccccc4o3)nc12 | 24.8 | 0.2 | -3.1 | 43.9* | -22.9 | -48.7 | -0.9 | -3.7
N#CC1=C(N)C(C#N)(C#N)C2(CCC3(CC2)OCCO3)C2CC3(CC=C12)OCCO3 (stereo not given) | 2.6 | -1.4 | -5.0 | 55.2* | -1.1 | -2.6 | -3.0 | -1.5
Cc1ccc2nc(NCc3ccccc3)c(C=NCc3ccccc3)c(=O)n2c1 | 16.9 | -0.8 | -3.3 | -6.8 | 2.5 | -5.9 | . | .
Cc1ccccc1NC(=O)CSc1nnc(NC(=O)C2CC2)s1 | -14.9 | 1.1 | -3.0 | -5.7 | -1.9 | 4.3 | . | .
CC(=O)NNc1nc2ccccc2s1 | -3.1 | -2.3 | -0.9 | 50.8* | -9.2 | 6.0 | 16.4 | 1.6
CCCNC(=O)c1ccc2c(=O)c(O)c(-c3ccc(Cl)c([N+](=O)[O-])c3)[nH]c2c1 | -9.0 | -6.0 | -2.9 | . | -13.8 | 15.2 | . | .
N#Cc1c(C(F)(F)F)cc(-c2ccco2)nc1SCc1ccncc1 | -1.4 | -2.3 | -3.5 | 43.7* | 6.3 | 26.1 | -43.5 | 6.7
CSc1nc(-c2ccco2)cc(-c2ccccc2)c1C#N | 11.4 | -0.6 | -3.0 | -2.9 | -4.5 | 18.0 | . | .
COCCCNC(=S)N/N=C/c1ccc(O)cc1O | -5.8 | -3.2 | -0.9 | 35.8* | -38.9 | 1.8 | 7.0 | -0.2
CCN(CC)c1ccc(C(=O)NC(=S)N2CCN(Cc3ccc4c(c3)OCO4)CC2)cc1 | 3.4 | -5.3 | -9.0 | 7.1 | -0.6 | -7.5 | . | .
CC1(C)Cc2c(sc(NC(=O)C(=O)NCCCN3CCOCC3)c2C#N)CO1 | 23.1 | -4.0 | 11.7 | 49.0* | -4.3 | 17.9 | -3.5 | 4.5
COc1cc(S(=O)(=O)N2CCOCC2)ccc1NC(=O)COC(=O)COc1ccccc1 | -3.3 | -1.8 | -3.3 | 1.8 | 0.9 | 16.0 | . | .
Nc1nncn1C(=O)c1cccs1 | -0.1 | -2.1 | -2.6 | 40.2* | -1.4 | 29.7 | 48.9* | -5.3
Cc1cccc2sc(NC(=O)CCNS(=O)(=O)c3cccs3)nc12 | 7.7 | -2.7 | 0.2 | 3.2 | -0.7 | -24.1 | . | .
CN(C)/C=C1\NC(=S)N(c2ccccc2)C1=O | 46.9 | -4.7 | -8.3 | 73.4* | -6.3 | 0.6 | 50.9* | 3.7
COc1ccc(NC(=O)n2nc(OC(=O)c3cccs3)cc2N)cc1 | 17.6 | -3.5 | -9.7 | 49.7* | 1.7 | 5.4 | 4.8 | -16.7
O=C(Nc1ccc([N+](=O)[O-])cc1)Nn1cnnc1 | -0.5 | -4.9 | -7.5 | 80.7* | -8.7 | 39.9 | 71.7* | -0.4
Cc1cccc(C(=O)NNC(=O)c2c(-c3ccccc3Cl)noc2C)c1O | -6.3 | -1.5 | -6.8 | 39.5* | -8.7 | 0.7 | -4.2 | 0.2
CC(C)Oc1cccc(C(=O)C2CCCN(C(=O)c3noc4c3CCCC4)C2)c1 (stereo not given) | 8.5 | 1.2 | -2.4 | -15.4 | -2.4 | 1.7 | . | .
SMILES | PfGluPho inh | A3A deaminase | A3G deaminase | PfM18AAP inh-1 | HKDC1 inh | SUMO HTRF inh | PfM18AAP inh-2 | CTSL1 counter
Cc1ccc(C(=O)COC(=O)COc2ccccc2[N+](=O)[O-])s1 | 7.2 | 1.6 | 2.3 | . | -5.6 | . | . | .
COc1cc2c(cc1OC)NC(=O)C2 | 1.7 | . | . | . | -3.8 | . | . | .
O=C(NNc1nc2cc3c(cc2s1)OCO3)c1ccccc1 | 49.0 | -2.2 | -6.1 | 47.9* | -2.1 | -5.2 | 24.1 | -4.9
CN(C)S(=O)(=O)c1cccc(N=C2SCCN2Cc2ccccc2)c1 | 1.0 | -3.3 | 18.3 | 5.3 | -4.5 | -10.2 | . | .
CCCC(=O)Nc1ccc(C(=O)N/N=C2\CC(=O)CC(C)(C)C2)cc1 | -7.9 | -1.1 | -4.1 | 39.0* | -12.0 | -4.3 | -3.0 | 2.7
Cc1cc(C)cc(NC(=O)NNC(=O)c2cc3occc3[nH]2)c1 | 4.8 | -4.7 | -4.2 | 55.6* | -2.4 | 9.8 | 21.5 | -3.6
CS(=O)(=O)N(CC(=O)N1CCCC1)Cc1ccc(F)cc1 | -5.0 | -1.7 | 5.4 | -5.8 | -2.5 | 10.3 | . | .
CCOc1cc2c(cc1/C=C/C(=O)O)OC(C)C2 (stereo not given) | -6.3 | 4.0 | 0.6 | 3.6 | -0.1 | 47.1 | . | .
O=C(CC1SCCNC1=O)Nc1cccc(Cl)c1 (stereo not given) | 11.6 | -4.1 | -3.8 | -5.3 | 1.1 | 7.0 | . | .
COc1ccccc1C(=O)Nc1ncc2c(n1)CC(c1ccco1)CC2=O (stereo not given) | 19.0 | -1.4 | -2.4 | -1.5 | 1.3 | 22.6 | . | .
O=C(Cn1cncn1)c1ccccc1Br | 5.3 | 1.8 | -1.8 | 38.8* | -1.0 | 9.4 | 14.6 | -2.2
O=C(Nc1sc2c(c1C(=O)O)CCC2)c1ccccc1Cl | 7.1 | -6.3 | -5.2 | -4.1 | -0.5 | 6.6 | . | .
O=C(CSc1ncn[nH]1)Nc1nc(-c2ccccc2)cs1 | -3.9 | 1.5 | 1.3 | 40.0* | -7.1 | -11.8 | 46.0* | -1.4
CCOc1ccc(C(=O)N/N=C/c2ccc(-c3ccc(S(=O)(=O)Nc4ncccn4)cc3)o2)cc1 | -13.3 | 8.8 | -0.4 | 2.9 | -3.7 | 21.4 | . | .
CN(C)CCNC(=O)c1cccc2nc3c(ccc4ccccc43)nc12 | 15.3 | . | . | . | 2.9 | . | . | .
CSc1cccc(NC(=S)N(CCN(C)C)C(C)c2ccccn2)c1 (stereo not given) | 2.7 | -3.1 | -8.9 | 0.6 | -3.5 | -10.2 | . | .
Cc1ccccc1N1CCN(Cc2cc3c(cc2[N+](=O)[O-])OCO3)CC1 | 11.3 | -2.8 | -4.9 | 35.1* | 1.2 | 14.6 | -26.4 | -1.4
O=C(CCN1C(=O)S/C(=C/c2ccc(F)cc2)C1=O)Nc1ccc(O)c(C(=O)O)c1 | -33.1 | 3.8 | 1.1 | 8.1 | 2.0 | 13.9 | . | .
Cc1nn(C)c(NC(=O)c2ccc(Cl)cc2)c1Cl | -7.1 | -0.4 | -4.8 | 0.7 | -0.2 | 12.6 | . | .
O=C(NCC1CCCN(Cc2nccs2)C1)c1cccc2ccccc12 (stereo not given) | -1.8 | -5.8 | -4.3 | 1.6 | 8.8 | 1.3 | . | .
CC(C)C(=O)Nc1sc2c(c1C#N)CCCCC2 | 14.9 | 6.3 | 3.2 | 38.2* | 3.5 | 15.2 | -1.1 | -0.9
COc1cccc(/C=N/NC(=O)c2cc(-c3ccccn3)nc3ccccc23)c1O | -26.9 | -0.2 | -6.4 | . | -26.8 | . | . | .
